ChEMBL document CHEMBL1629423, “Second generation analogs of rigid 6,7-spiro scaffolds targeting the bacterial ribosome” (Bioorg Med Chem Lett, 2010)

How the values were obtained:
[1] = molecular target: Nucleic Acid; test: Binding affinity to RNA by RNA fluorescence assay; type: nucleic-acid assay
Summary of the method: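 Decoding-site model RNA oligonucleotide carrying 2-aminopurine at the flexible adenine A1492. Binding is read as the rise in 2AP fluorescence emission. EC50 is the mean of three replicate experiments per compound (±10%), in μM.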

[2] = molecular target: Bacterial 70S ribosome; test: Binding affinity to Escherichia coli ribosome assessed as inhibition of transcription-translational activity by luciferase assay; type: subcellular
Summary of the method: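 Coupled in vitro transcription–translation run in E. coli extract. IC50 values are given in μM and averaged over three replicate experiments per compound (±15%).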

[3] = molecular target: Ribosome; test: Binding affinity to ribosome in reticulocyte lysate assessed as inhibition of transcription-translational activity by luciferase assay; type: subcellular
Summary of the method: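 Eukaryotic counter-screen by coupled transcription/translation (TNT quick) in reticulocyte lysate. IC50 is the mean of three replicate experiments per compound (±15%), in μM.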

Compound | EC50 [1] | IC50 [2] | IC50 [3]
N[C@@H]1C[C@H](N)[C@@]2(C[C@H](O)[C@H](O)CO2)[C@H](O)[C@H]1O | 6.5 µM | 11.3 µM | > 1000 µM
N[C@@H]1C[C@H](N)[C@@]2(CC[C@@H](O)[C@@H](O)CO2)[C@H](O)[C@H]1O | 141 µM | 168 µM | 160 µM
N[C@@H]1C[C@H](N)[C@@]2(CC[C@H](O)[C@H](O)CO2)[C@H](O)[C@H]1O | 74 µM | 118 µM | 130 µM
N[C@@H]1C[C@H](N)[C@@]2(CCC=CCO2)[C@H](O)[C@H]1O | 8.4 µM | > 1000 µM | > 1000 µM
C=CCC(C)(C)CN[C@@H]1C[C@H](N)[C@@]2(CCC=CCO2)[C@H](O)[C@H]1O | 63 µM | 429 µM | > 1000 µM
NCC[C@H](O)C(=O)N[C@@H]1C[C@H](N)[C@@]2(CC[C@H](O)[C@H](O)CO2)[C@H](O)[C@H]1O | 6.9 µM | 186 µM | > 1000 µM
NCCCC[C@H](N)C(=O)N[C@@H]1C[C@H](N)[C@@]2(CC[C@H](O)[C@H](O)CO2)[C@H](O)[C@H]1O | 12 µM | 98 µM | > 1000 µM
NC[C@@H]1O[C@H](O[C@H]2[C@@H](O)[C@H](O[C@@H]3[C@@H](O)[C@H](N)C[C@H](N)[C@H]3O[C@H]3O[C@H](CN)[C@@H](O)[C@H](O)[C@H]3N)O[C@@H]2CO)[C@H](N)[C@@H](O)[C@@H]1O [FRAMYCETIN] | 0.007 µM | 0.032 µM | 252 µM
NC[C@H]1O[C@H](O[C@H]2[C@H](O)[C@@H](O)[C@H](N)C[C@@H]2N)[C@H](N)[C@@H](O)[C@@H]1O [NEAMINE] | 9.5 µM | 5 µM | 120 µM
